Tested on: U2OS
Experiment: Multiplex assay against U2OS
Type: toxicity, cell-based
Settings: human
Procedure, shortened: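 Cells stained live at seeding with Hoechst33342, BioTracker Green Microtubule Cytoskeleton Dye, MitoTracker Red and Annexin V Alexa Fluor 680 were imaged on a CQ1 microscope at 37°C and 5% CO2 after compound addition. Their classification by CellPathfinder machine-learning gating ran from Hoechst high-intensity objects versus normal cells, to healthy, pyknosed or fragmented nuclei among normal cells, to mitotic or apoptotic among pyknosed cells. Tubulin, mitochondrial-mass and membrane-permeability phenotypes are per cents of healthy-nucleus cells.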

[1] = 12 h, 1 µM, compound concentration 1 uM, replicate 1
[2] = 12 h, 1 µM, compound concentration 1 uM, replicate 2
[3] = 12 h, 10 µM, compound concentration 10 uM, replicate 1
[4] = 12 h, 10 µM, compound concentration 10 uM, replicate 2
[5] = 24 h, 1 µM, compound concentration 1 uM, replicate 1
[6] = 24 h, 1 µM, compound concentration 1 uM, replicate 2
[7] = 24 h, 10 µM, compound concentration 10 uM, replicate 1
[8] = 24 h, 10 µM, compound concentration 10 uM, replicate 2
[9] = 48 h, 1 µM, compound concentration 1 uM, replicate 1
[10] = 48 h, 1 µM, compound concentration 1 uM, replicate 2
[11] = 48 h, 10 µM, compound concentration 10 uM, replicate 1
[12] = 48 h, 10 µM, compound concentration 10 uM, replicate 2

Question: O=C(Cc1ccc(-c2ccc(OCCN3CCOCC3)cc2)cn1)NCc1ccccc1 [TIRBANIBULIN] was tested. Which “Population Apoptotic (%)” value [1] did it give?
Answer: 52%

Question: And the “Population Fragmented Nuclei (%)” value [1]?
Answer: 10%

Question: What about the “Population Healthy Nuclei (%)” value [1] of the same compound?
Answer: 76%

Question: And the “Population Hoechst High Intensity Objects (%)” value [1]?
Answer: 7%

Question: What about the “Population Membrane Permeable-Phenotype (%)” value [1] of the same compound?
Answer: 8%

Question: And the “Population Mitochondria Different-Phenotype (%)” value [1]?
Answer: 20%

Question: What about the “Population Mitotic Cells (%)” value [1] of the same compound?
Answer: 47%

Question: And the “Population Normal (%)” value [1]?
Answer: 92%

Question: What about the “Population Pyknosed Nuclei (%)” value [1] of the same compound?
Answer: 12%

Question: And the “Population Tubulin-Different-Phenotype (%)” value [1]?
Answer: 19%

Question: What about the “Total Cell Count” value [1] of the same compound?
Answer: 172

Question: And the “Population Apoptotic (%)” value [2]?
Answer: 0%

Question: And the “Population Fragmented Nuclei (%)” value [2]?
Answer: 5%

Question: And the “Population Healthy Nuclei (%)” value [2]?
Answer: 90%

Question: What about the “Population Hoechst High Intensity Objects (%)” value [2] of the same compound?
Answer: 12%

Question: And the “Population Membrane Permeable-Phenotype (%)” value [2]?
Answer: 9%

Question: And the “Population Mitochondria Different-Phenotype (%)” value [2]?
Answer: 21%

Question: What about the “Population Mitotic Cells (%)” value [2] of the same compound?
Answer: 100%

Question: And the “Population Normal (%)” value [2]?
Answer: 87%

Question: And the “Population Pyknosed Nuclei (%)” value [2]?
Answer: 4%

Question: And the “Population Tubulin-Different-Phenotype (%)” value [2]?
Answer: 12%

Question: What about the “Total Cell Count” value [2] of the same compound?
Answer: 108

Question: And the “Population Apoptotic (%)” value [3]?
Answer: 21%

Question: What about the “Population Fragmented Nuclei (%)” value [3] of the same compound?
Answer: 10%

Question: What about the “Population Healthy Nuclei (%)” value [3] of the same compound?
Answer: 72%

Question: And the “Population Hoechst High Intensity Objects (%)” value [3]?
Answer: 10%

Question: What about the “Population Membrane Permeable-Phenotype (%)” value [3] of the same compound?
Answer: 8%

Question: And the “Population Mitochondria Different-Phenotype (%)” value [3]?
Answer: 16%

Question: What about the “Population Mitotic Cells (%)” value [3] of the same compound?
Answer: 78%

Question: And the “Population Normal (%)” value [3]?
Answer: 89%

Question: And the “Population Pyknosed Nuclei (%)” value [3]?
Answer: 16%

Question: And the “Population Tubulin-Different-Phenotype (%)” value [3]?
Answer: 10%

Question: What about the “Total Cell Count” value [3] of the same compound?
Answer: 169

Question: What about the “Population Apoptotic (%)” value [4] of the same compound?
Answer: 50%

Question: What about the “Population Fragmented Nuclei (%)” value [4] of the same compound?
Answer: 13%

Question: What about the “Population Healthy Nuclei (%)” value [4] of the same compound?
Answer: 78%

Question: What about the “Population Membrane Permeable-Phenotype (%)” value [4] of the same compound?
Answer: 4%

Question: What about the “Population Mitochondria Different-Phenotype (%)” value [4] of the same compound?
Answer: 19%

Question: And the “Population Mitotic Cells (%)” value [4]?
Answer: 50%

Question: And the “Population Pyknosed Nuclei (%)” value [4]?
Answer: 7%

Question: What about the “Population Tubulin-Different-Phenotype (%)” value [4] of the same compound?
Answer: 12%

Question: What about the “Total Cell Count” value [4] of the same compound?
Answer: 81

Question: And the “Population Apoptotic (%)” value [5]?
Answer: 34%

Question: What about the “Population Fragmented Nuclei (%)” value [5] of the same compound?
Answer: 20%

Question: And the “Population Healthy Nuclei (%)” value [5]?
Answer: 50%

Question: And the “Population Hoechst High Intensity Objects (%)” value [5]?
Answer: 8%

Question: What about the “Population Membrane Permeable-Phenotype (%)” value [5] of the same compound?
Answer: 9%

Question: What about the “Population Mitochondria Different-Phenotype (%)” value [5] of the same compound?
Answer: 35%

Question: And the “Population Mitotic Cells (%)” value [5]?
Answer: 65%

Question: And the “Population Normal (%)” value [5]?
Answer: 91%

Question: What about the “Population Pyknosed Nuclei (%)” value [5] of the same compound?
Answer: 29%

Question: What about the “Population Tubulin-Different-Phenotype (%)” value [5] of the same compound?
Answer: 21%

Question: And the “Total Cell Count” value [5]?
Answer: 227

Question: And the “Population Apoptotic (%)” value [6]?
Answer: 61%

Question: What about the “Population Fragmented Nuclei (%)” value [6] of the same compound?
Answer: 16%

Question: And the “Population Healthy Nuclei (%)” value [6]?
Answer: 66%

Question: And the “Population Hoechst High Intensity Objects (%)” value [6]?
Answer: 9%

Question: What about the “Population Membrane Permeable-Phenotype (%)” value [6] of the same compound?
Answer: 6%

Question: And the “Population Mitochondria Different-Phenotype (%)” value [6]?
Answer: 44%

Question: What about the “Population Mitotic Cells (%)” value [6] of the same compound?
Answer: 38%

Question: What about the “Population Normal (%)” value [6] of the same compound?
Answer: 90%

Question: What about the “Population Pyknosed Nuclei (%)” value [6] of the same compound?
Answer: 17%

Question: What about the “Population Tubulin-Different-Phenotype (%)” value [6] of the same compound?
Answer: 10%

Question: What about the “Total Cell Count” value [6] of the same compound?
Answer: 155

Question: What about the “Population Apoptotic (%)” value [7] of the same compound?
Answer: 34%

Question: What about the “Population Fragmented Nuclei (%)” value [7] of the same compound?
Answer: 15%

Question: What about the “Population Healthy Nuclei (%)” value [7] of the same compound?
Answer: 64%

Question: What about the “Population Hoechst High Intensity Objects (%)” value [7] of the same compound?
Answer: 8%

Question: And the “Population Membrane Permeable-Phenotype (%)” value [7]?
Answer: 8%

Question: And the “Population Mitochondria Different-Phenotype (%)” value [7]?
Answer: 46%

Question: And the “Population Mitotic Cells (%)” value [7]?
Answer: 65%

Question: And the “Population Normal (%)” value [7]?
Answer: 91%

Question: What about the “Population Pyknosed Nuclei (%)” value [7] of the same compound?
Answer: 20%

Question: And the “Population Tubulin-Different-Phenotype (%)” value [7]?
Answer: 11%

Question: And the “Total Cell Count” value [7]?
Answer: 160

Question: What about the “Population Apoptotic (%)” value [8] of the same compound?
Answer: 66%

Question: What about the “Population Fragmented Nuclei (%)” value [8] of the same compound?
Answer: 19%

Question: And the “Population Healthy Nuclei (%)” value [8]?
Answer: 57%

Question: What about the “Population Hoechst High Intensity Objects (%)” value [8] of the same compound?
Answer: 10%

Question: What about the “Population Membrane Permeable-Phenotype (%)” value [8] of the same compound?
Answer: 10%

Question: What about the “Population Mitochondria Different-Phenotype (%)” value [8] of the same compound?
Answer: 40%

Question: What about the “Population Mitotic Cells (%)” value [8] of the same compound?
Answer: 33%

Question: What about the “Population Normal (%)” value [8] of the same compound?
Answer: 89%

Question: What about the “Population Pyknosed Nuclei (%)” value [8] of the same compound?
Answer: 23%

Question: What about the “Population Tubulin-Different-Phenotype (%)” value [8] of the same compound?
Answer: 13%

Question: What about the “Total Cell Count” value [8] of the same compound?
Answer: 82

Question: And the “Population Apoptotic (%)” value [9]?
Answer: 67%

Question: What about the “Population Fragmented Nuclei (%)” value [9] of the same compound?
Answer: 24%

Question: And the “Population Healthy Nuclei (%)” value [9]?
Answer: 40%

Question: And the “Population Hoechst High Intensity Objects (%)” value [9]?
Answer: 9%

Question: And the “Population Membrane Permeable-Phenotype (%)” value [9]?
Answer: 7%

Question: And the “Population Mitochondria Different-Phenotype (%)” value [9]?
Answer: 39%

Question: And the “Population Mitotic Cells (%)” value [9]?
Answer: 32%

Question: And the “Population Normal (%)” value [9]?
Answer: 90%

Question: And the “Population Pyknosed Nuclei (%)” value [9]?
Answer: 35%

Question: What about the “Population Tubulin-Different-Phenotype (%)” value [9] of the same compound?
Answer: 25%

Question: And the “Total Cell Count” value [9]?
Answer: 340

Question: What about the “Population Apoptotic (%)” value [10] of the same compound?
Answer: 75%

Question: What about the “Population Fragmented Nuclei (%)” value [10] of the same compound?
Answer: 22%

Question: What about the “Population Healthy Nuclei (%)” value [10] of the same compound?
Answer: 45%

Question: What about the “Population Hoechst High Intensity Objects (%)” value [10] of the same compound?
Answer: 11%

Question: And the “Population Membrane Permeable-Phenotype (%)” value [10]?
Answer: 29%

Question: And the “Population Mitochondria Different-Phenotype (%)” value [10]?
Answer: 64%

Question: What about the “Population Mitotic Cells (%)” value [10] of the same compound?
Answer: 25%

Question: And the “Population Normal (%)” value [10]?
Answer: 88%

Question: And the “Population Pyknosed Nuclei (%)” value [10]?
Answer: 32%

Question: What about the “Population Tubulin-Different-Phenotype (%)” value [10] of the same compound?
Answer: 35%

Question: And the “Total Cell Count” value [10]?
Answer: 239

Question: And the “Population Apoptotic (%)” value [11]?
Answer: 64%

Question: And the “Population Fragmented Nuclei (%)” value [11]?
Answer: 24%

Question: And the “Population Healthy Nuclei (%)” value [11]?
Answer: 32%

Question: And the “Population Hoechst High Intensity Objects (%)” value [11]?
Answer: 10%

Question: What about the “Population Membrane Permeable-Phenotype (%)” value [11] of the same compound?
Answer: 15%

Question: What about the “Population Mitochondria Different-Phenotype (%)” value [11] of the same compound?
Answer: 63%

Question: And the “Population Mitotic Cells (%)” value [11]?
Answer: 35%

Question: What about the “Population Normal (%)” value [11] of the same compound?
Answer: 89%

Question: And the “Population Pyknosed Nuclei (%)” value [11]?
Answer: 43%

Question: What about the “Population Tubulin-Different-Phenotype (%)” value [11] of the same compound?
Answer: 22%

Question: What about the “Total Cell Count” value [11] of the same compound?
Answer: 174

Question: What about the “Population Apoptotic (%)” value [12] of the same compound?
Answer: 70%

Question: What about the “Population Fragmented Nuclei (%)” value [12] of the same compound?
Answer: 23%

Question: And the “Population Healthy Nuclei (%)” value [12]?
Answer: 45%

Question: What about the “Population Hoechst High Intensity Objects (%)” value [12] of the same compound?
Answer: 11%

Question: And the “Population Membrane Permeable-Phenotype (%)” value [12]?
Answer: 44%

Question: What about the “Population Mitochondria Different-Phenotype (%)” value [12] of the same compound?
Answer: 68%

Question: And the “Population Mitotic Cells (%)” value [12]?
Answer: 29%

Question: What about the “Population Normal (%)” value [12] of the same compound?
Answer: 88%

Question: And the “Population Pyknosed Nuclei (%)” value [12]?
Answer: 30%

Question: What about the “Population Tubulin-Different-Phenotype (%)” value [12] of the same compound?
Answer: 36%

Question: What about the “Total Cell Count” value [12] of the same compound?
Answer: 85

From ChEMBL document CHEMBL4689842, “EUbOPEN Chemogenomics Library wave 1” (2021)
